Laboratory results reported in ChEMBL document CHEMBL1275560, “Serial daptomycin selection generates daptomycin-nonsusceptible Staphylococcus aureus strains with a heterogeneous vancomycin-intermediate phenotype” (2008).
In brackets after ≈: the same amount, converted by molar mass. Activity calls are given as the source filed them. No cut-off for these calls is given here.

Legend:
[1] = tested on: Staphylococcus aureus; assay: Antimicrobial activity against methicillin-resistant Staphylococcus aureus N315DeltaIP by Etest method in presence of 200 uM GdCl3
[2] = tested on: Staphylococcus aureus; assay: Antimicrobial activity against Staphylococcus aureus 10*3d1-10 by Etest method; format: functional
How it was run: (§1)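 MICs read by Etest on Mueller-Hinton agar, following the manufacturer's method. Agents tested were daptomycin, vancomycin, teicoplanin, linezolid, oxacillin, imipenem, bacitracin, fosfomycin and colistin. For fosfomycin the agar carried 25 µg/ml D-glucose-6-phosphate. The daptomycin Etest was also run with 200 µM gadolinium(III) chloride in the agar. Daptomycin MICs were read at both 24 h and 48 h.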

[3] = tested on: Staphylococcus aureus; assay: Antimicrobial activity against Staphylococcus aureus 10*3d1 by Etest method; format: functional; how it was run: as §1
[4] = tested on: Staphylococcus aureus; assay: Antimicrobial activity against methicillin-resistant Staphylococcus aureus N315DeltaIP assessed as decreased membrane potential; format: functional, organism-based
How it was run: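 Flow cytometry with DiOC2(3). Cells were grown to exponential phase (OD600 0.3) in MHB with 50 µg/ml calcium, then diluted 1:100 in kit buffer. GdCl3 was 200 µM final; CCCP-treated and heat-killed cells served as controls. TO-PRO-3 (500 nM) flagged damaged membranes. Dye at 30 µM, 4 min, room temperature. 10,000 cells per run, 488-nm excitation; red/green ratio of population mean fluorescence.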

[5] = tested on: Staphylococcus aureus; assay: Antimicrobial activity against methicillin-resistant Staphylococcus aureus 10*3d1 by Etest method in presence of 200 uM GdCl3; format: functional
How it was run: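 Etest on Mueller-Hinton agar containing gadolinium(III) chloride at 200 µM, used as a mechanosensitive channel (MscL) blocker; MICs read at 24 h and also at 48 h so a slowly growing resistant subpopulation is not missed. The strain is a two-step daptomycin-selected derivative of MRSA N315ΔIP, stocked at –80°C in 40% glycerol.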

[6] = tested on: Staphylococcus aureus; assay: Antimicrobial activity against methicillin-resistant Staphylococcus aureus N315DeltaIP by Etest method; format: functional
How it was run: (§2)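 Etest MICs on Mueller-Hinton agar, run per manufacturer. Fosfomycin plates carried 25 µg/ml glucose-6-phosphate. Daptomycin Etest was also done with 200 µM GdCl3 in agar. Daptomycin MICs were read at 24 h and again at 48 h to capture slowly growing resistant subpopulations.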

[7] = tested on: Staphylococcus aureus; assay: Antimicrobial activity against methicillin-resistant Staphylococcus aureus N315DeltaIP heteroresistant subpopulations by Etest method; format: functional; how it was run: as §2

| Compound | MIC [1] | MIC [2] | MIC [3] | Activity [4] | MIC [5] | MIC [6] | MIC [7] |
| --- | --- | --- | --- | --- | --- | --- | --- |
| CCCCCCCCCC(=O)N[C@@H](Cc1c[nH]c2ccccc12)C(=O)N[C@H](CC(N)=O)C(=O)N[C@@H](CC(=O)O)C(=O)N[C@@H]1C(=O)NCC(=O)N[C@@H](CCCN)C(=O)N[C@@H](CC(=O)O)C(=O)N[C@H](C)C(=O)N[C@@H](CC(=O)O)C(=O)NCC(=O)N[C@H](CO)C(=O)N[C@@H]([C@H](C)CC(=O)O)C(=O)N[C@@H](CC(=O)c2ccccc2N)C(=O)O[C@@H]1C | 0.5 µg/mL | 1 µg/mL (≈ 0.617 µM) | 3 µg/mL (≈ 1.85 µM) | Active | 3 µg/mL | 0.5 µg/mL (≈ 0.309 µM) |  |
| C[C@@H](O)[C@H]1C(=O)N2C(C(=O)O)=C(SCCNC=N)C[C@H]12 [IMIPENEM ANHYDROUS] |  | > 32 µg/mL | > 32 µg/mL |  |  | 2 µg/mL (≈ 6.68 µM) | 3 µg/mL (≈ 10 µM) |
| COLISTIN |  | 192 µg/mL | 192 µg/mL |  |  | 256 µg/mL |  |
| C[C@@H]1O[C@@H]1P(=O)(O)O [FOSFOMYCIN] |  | 2 µg/mL (≈ 14.5 µM) | 0.5 µg/mL (≈ 3.62 µM) |  |  | 12 µg/mL (≈ 86.9 µM) |  |
| Cc1onc(-c2ccccc2)c1C(=O)N[C@@H]1C(=O)N2[C@@H]1SC(C)(C)[C@@H]2C(=O)O [OXACILLIN] |  | > 256 µg/mL | > 256 µg/mL |  |  | 24 µg/mL (≈ 59.8 µM) | 192 µg/mL (≈ 478 µM) |
| CN[C@H](CC(C)C)C(=O)N[C@H]1C(=O)N[C@@H](CC(N)=O)C(=O)N[C@H]2C(=O)N[C@H]3C(=O)N[C@H](C(=O)N[C@H](C(=O)O)c4cc(O)cc(O)c4-c4cc3ccc4O)[C@H](O)c3ccc(c(Cl)c3)Oc3cc2cc(c3O[C@@H]2O[C@H](CO)[C@@H](O)[C@H](O)[C@H]2O[C@H]2C[C@](C)(N)[C@H](O)[C@H](C)O2)Oc2ccc(cc2Cl)[C@H]1O [VANCOMYCIN] |  |  | 3 µg/mL (≈ 2.07 µM) |  |  | 0.75 µg/mL (≈ 0.518 µM) |  |
